This is one part of the list. A number with no mark means an inactive call. Calls of active or inactive are those of the source.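 How the source made its calls, unless noted: active means mean percent activation of the reporter above a cutoff set as the average over tested compounds plus their standard deviation; inactive means the rest.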
Tests used:
[1] = biological target: Oxysterols receptor LXR-beta (Homo sapiens) (UniProt P55055); assay: LXR agonists, Gal4 luciferase reporter, confirmation, counter-screen for hcDAF-12 agonist project, cell-based, luminescence, HEK293, H. contortus campaign (AID 743027); conditions: HEK293 Gal4-LXR tk-luc reporter, 24 h, at 6.8 µM, stronger effect = higher value, normalized: DMSO 0%, positive control 100%
Oxysterols receptor LXR-beta (Homo sapiens), sequence (P55055 whole entry, looked up, the tested form may be a part): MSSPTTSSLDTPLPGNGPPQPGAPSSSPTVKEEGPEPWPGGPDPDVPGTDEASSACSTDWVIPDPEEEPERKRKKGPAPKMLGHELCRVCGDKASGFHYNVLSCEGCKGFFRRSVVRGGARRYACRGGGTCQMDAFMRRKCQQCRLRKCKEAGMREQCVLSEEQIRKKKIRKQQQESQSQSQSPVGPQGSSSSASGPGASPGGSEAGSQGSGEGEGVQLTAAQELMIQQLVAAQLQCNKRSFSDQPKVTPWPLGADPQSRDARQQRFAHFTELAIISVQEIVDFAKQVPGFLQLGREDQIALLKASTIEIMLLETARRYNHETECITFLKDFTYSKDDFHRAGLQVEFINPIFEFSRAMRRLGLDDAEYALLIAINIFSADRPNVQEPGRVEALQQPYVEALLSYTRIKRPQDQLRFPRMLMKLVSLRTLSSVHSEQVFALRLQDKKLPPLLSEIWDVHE
Method in brief: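 Assay system: Gal4-LXR and tk-luc reporter transfected HEK293 cells; Compound: 6.8 µM single dose; Times: one-day compound treatment at 37 °C; Technique: One-Glo luciferase luminescence; Read-out basis: % activation relative to DMSO and positive-control wells; Benchmarks: DMSO low control, positive-control high control; Repeats: three replicates per compound.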

[2] = tested on: Nuclear hormone receptor DAF-12 (Haemonchus contortus); assay: H. contortus DAF-12 receptor agonists, confirmation, cell-based, luminescence, HEK293, lit1-tk-luc, triplicate (AID 743032;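 active means mean activation across triplicate tests above the threshold derived from the earlier primary screen, cut at about 5.5% in these data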;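 further: 0% = DMSO only wells and 100% = 3 µM Δ7-dafachronic acid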); conditions: HEK293 hcDAF-12 lit1-tk-luc reporter, at 6.8 µM, stronger effect = higher value, % of Δ7-dafachronic acid response

| Structure (SMILES) | activation [1] [%] | activation [2] |
| --- | --- | --- |
| Cc1ccc2nc(-c3ccccc3)c(CC3CCCCC3)n2c1 | 0.85 | 9.61% (active) |
| O=C(Oc1ccc([N+](=O)[O-])cc1)c1ccc2ccccc2n1 | -0.2 | 4.02% |
| CC(C#N)OC(=O)c1cccnc1SCC(=O)Nc1ccc2c(c1)OCO2 (configuration not stated) | 0.05 | 5.55% |
| Cc1nn(CCOc2ccccc2)c(=O)n1-c1ccccc1F | 0.49 | 5.42% |
| O=c1[nH]c(CCl)nc2cc(-c3ccc(Cl)cc3)sc12 | 0.52 | 1.27% |
| Clc1cccc(-c2nc3nc4ccccc4nc3n2Cc2ccco2)c1 | 0.26 | 5.41% |
| CN1CCc2ccccc2C1Cc1ccccc1NC(=O)c1sc2ccccc2c1Cl (configuration not stated) | -0.05 | 1.76% |
| COc1ccc(C2=NOC(COC(=O)c3ccc4ccccc4n3)C2)cc1 (configuration not stated) | 0.05 | 4.94% |
| C/C(=N/NC(=O)c1ccc(Br)o1)c1ccc(C)o1 | -0.01 | 4.27% |
| Cc1ccc(S(=O)(=O)Nc2nc3ccccc3nc2N2CCc3ccccc3C2)cc1 | 0.14 | 8.94% (active) |
| O=C(O)CN1c2cccc3cccc(c23)S1(=O)=O | -0.29 | 1.3% |
| CC(C)(C)OC(=O)N/N=C/c1ccc(C(=O)O)cc1 | -0.15 | 0.76% |
| Cc1c(C=O)c2ccccc2n1CC(=O)O | -0.12 | 1.56% |
| COc1ccccc1OCC(=O)O/N=C(\N)c1ccccn1 | 0.86 | 5.68% (active) |
| COc1ccc(C2COC(=O)C2=N)c(NC(=O)c2ccccc2)c1 (configuration not stated) | -0.25 | 4.45% |
| OC(COc1ccc2ccccc2c1)CN1CCOCC1 (configuration not stated) | 0.33 | 8.99% (active) |
| O=[N+]([O-])c1ccc2oc(-c3cccc(O)c3)nc2c1 | 1.82 | 20% (active) |
| CCS(=O)(=O)c1cc([N+](=O)[O-])c(Sc2ccccc2N)s1 | 0.38 | 7.39% (active) |
| CCCCN(C)C(=O)c1ccc2c(c1)N(CC)C(=O)c1ccccc1S2(=O)=O | -0.28 | 0.81% |
| O=C(CSC(=S)N1CCOCC1)c1ccccc1 | 1 | 5.12% |
| CNc1nc(Nc2ccc(C)c(Cl)c2)nc(N)c1[N+](=O)[O-] | 0.77 | 10.9% (active) |
| NC(=O)Nc1ccccc1C(=O)NCCc1ccccc1 | 0.34 | 4.12% |
| Cc1cccnc1NC(=O)Cn1c(=O)oc2ccccc21 | -0.23 | 1.31% |

| Structure (SMILES) | activation [1] [%] | activation [2] |
| --- | --- | --- |
| COc1ccc(-c2cn3ccc(C)cc3n2)cc1 | 1.71 | 9.09% (active) |
| COc1ccccc1-c1nnc(NC(=O)c2ccc3ncsc3c2)o1 | 0.28 | 10.3% (active) |
| COC(=O)C1=NN(c2ccccc2)C2C(=O)N(c3ccccc3OC)C(=O)C12 (configuration not stated) | -0.15 | -0.03% |
| O=C(COc1cccc(Cl)c1)NCc1ccccc1 | -0.12 | 0.38% |
| O=C(CN1CCCCC1)NC(=O)Nc1ccccc1F | 0.17 | 1.2% |
| Cc1ccc2cc(/C=N/Nc3ccc(C(=O)O)cc3)c(Cl)nc2c1 | 0.97 | 8.18% (active) |
| O=C(O)c1ccccc1CSc1nc2ccccc2s1 | 0.24 | 9.05% (active) |
| CC(=O)N1C(=O)/C(=C2\SC(=S)N(NC(=O)c3ccc(O)cc3)C2=O)c2ccccc21 | -0.17 | 1.25% |
| Cc1nc2cc(NC(=O)Nc3cccc(F)c3)ccc2n1C | 1.98 | 11.2% (active) |
| Cc1ccc(C(=O)O/N=C(\N)c2ccccn2)cc1Cl | 1.52 | 4.81% |
| CCn1cc(CN2CCN(CC(C)(C)C)C(CCO)C2)c2ccccc21 (configuration not stated) | -0.12 | 3.73% |
| COc1ccc(-c2c3c(=O)n(C)c(=O)n(C)c3cn2-c2cccc(OC)c2)cc1 | -0.23 | 3.87% |
| COc1cc2ccccc2cc1C(=O)Nc1ccccc1C | 0.82 | 9.11% (active) |
| COc1ccc(C2CC(c3cccs3)=Nc3ccccc3S2)cc1OC (configuration not stated) | -0.03 | 2.78% |
| Cc1ccccc1C(=O)N[C@H](C(=O)N1CCC[C@H]1C(=O)NCc1ccccc1)C(C)C | -0.15 | 0.18% |
| Cc1ccc(-c2nc3ccccc3[nH]2)cc1N | 2.07 | 10.4% (active) |
| Cn1c(=O)c(C(=O)Nc2ncccn2)c(O)c2ccccc21 | 0.73 | 15.3% (active) |
| COc1ccc(OCc2cc(C(=O)N3CCCC3)no2)c2ccccc12 | 0.67 | 8.88% (active) |
| O=C(Cn1ccc([N+](=O)[O-])n1)NCc1cccs1 | -0.27 | 1.71% |
| NC(=O)c1c(NC(=O)c2ccccc2)sc2c1CCCC2 | 1.21 | 13.6% (active) |
| COc1ccccc1C(=O)NCc1nnc(SC(C)C(=O)Nc2nccs2)n1C (configuration not stated) | -0.14 | 4.95% |
| Cc1ccccc1Nc1nnc(SCC(=O)c2cc3ccccc3o2)s1 | -0.11 | 1.9% |
| CCS(=O)(=O)N1Cc2ccccc2CC1C(=O)Nc1nc2ccc(F)cc2s1 (configuration not stated) | 0.39 | 6.53% (active) |

— PubChem BioAssay
